This note sets out measurements from PMC12591034 (RSC Advances, 2025).

What all share (format): cell-based
Data set [1] deals with A549 (lung) carcinoma cells. The data set can be described thus: Cytotoxicity, SRB assay, A549. As to conditions: Homo sapiens, A549, read-out: IC50 Cytotoxicity A549. Put shortly:
(§1)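 Sulforhodamine B (SRB) cytotoxicity assay on human A549 lung, Hep-G2 liver and MCF-7 breast carcinoma cells, run alongside non-cancer HEK-293A embryonic kidney cells. Results are given as mean ± SD from three independent experiments. IC50 was estimated by curve fitting.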
(Sulforhodamine B stains cellular protein and so reports cell mass.)

The subject of data set [2] is Hep-G2 (liver) carcinoma cells. The data set can be described thus: Cytotoxicity, SRB assay, Hep-G2. The settings on record: Homo sapiens, HepG2, read-out: IC50 Cytotoxicity Hep-G2. The method, boiled down: as §1
Data set [3] deals with MCF-7 (breast) carcinoma cells. Description: Cytotoxicity, SRB assay, MCF-7. The settings on record: Homo sapiens, MCF7, read-out: IC50 Cytotoxicity MCF-7. Put shortly: as §1
Data set [4] in a line: Cytotoxicity, SRB assay, HEK-293A. As to conditions: human, HEK-293A embryonic kidney cells (normal cells).
For data set [5], the system named is NO production in LPS-stimulated RAW 264.7 macrophage cells. The data set can be described thus: Inhibition of NO production in LPS-stimulated RAW 264.7 cells. As to conditions: Mus musculus, RAW264.7, read-out: IC50 Inhibition of NO-production. The method, boiled down: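 RAW 264.7 murine macrophages were stimulated with LPS. NO release was measured as nitrite in the culture medium by the Griess reaction. Results are given as mean ± SD from three independent experiments. IC50 was estimated by curve fitting.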

Data set [6] deals with A549, Hep-G2, and MCF-7 human cancer cell lines. The data set can be described thus: Cytotoxicity, SRB assay, stated across the cancer cell lines. The settings on record: tested cell lines. Put shortly:
as §1

A word on the IC50: it is the concentration needed to halve the response being measured. With `Cc1c2ccncc2c(C)c2c1[nH]c1ccccc12` [Ellipticine, reference compound], the IC50 in data set [1] came to 1.71 ± 0.08 µM; in data set [2], 1.42 ± 0.08 µM; in data set [3], 1.54 ± 0.04 µM; in data set [4], 1.34 ± 0.08 µM.
Turning to `C[C@H]1C(=O)CC[C@@H]2[C@]1(C)CC[C@H]1[C@@]2(C)CC[C@@]2(C)[C@@H]3CC(C)(C)CC[C@]3(C)CC[C@]12C` [Compound 5, friedelin], the IC50 in data set [5], in data set [1], in data set [2] and in data set [3] was more than 100 µM throughout.
Consider `COC(=O)c1c(C)cc(O)c(C=O)c1O` [Compound 17, methyl haematommate], for which the IC50 in data set [5] is more than 100 µM; in data set [1], more than 100 µM; in data set [2] it was 80.7 ± 3.59 µM; in data set [3] it was 99.3 ± 6.83 µM; in data set [4], 70.7 ± 4.44 µM. Besides, the “cytotoxic activity in words” value in data set [6] is given as “weakly active”.
As for `C[C@H]1C(=O)CC[C@@H]2[C@]1(C)CC[C@H]1[C@@]2(C)CC[C@@]2(C)[C@@H]3CC(C)(C)CC[C@]3(CO)CC[C@]12C` [Compound 7, canophyllol], the 50% inhibitory concentration (IC50) in data set [5] came out at 79.9 ± 1.37 µM; in data set [1] it was 39.3 ± 1.29 µM; in data set [2] it was 22.4 ± 1.01 µM; in data set [3], 27.4 ± 1.19 µM; in data set [4], 30.1 ± 1.25 µM.
